Published values collected from several papers.
Lines come from different studies, so protocols differ.
Cell line: MRC5
Effect on: cell growth or viability

Structure (SMILES) | method | tested at | time | measurement | value
O=c1c2ccccc2[se]n1-c1ccccc1 | MTT |  | 72 h | IC50 | 94 µM
COc1c2c(cc3c1OCO3)[C@]13C=C[C@H](OC)C[C@@H]1[N@](C2)C[C@H]3OC(=O)c1ccoc1 | WST-1 |  |  | IC50 | > 10 µM
CC(C)(C)OC(=O)N1CCN(c2cc(-c3cnc4[nH]cc(C(=O)c5ccc(F)cc5)c4c3)ccn2)CC1 | MTT | 10 µM | 48 h | viability | 78.9%
Nc1cc(Cl)c(Cl)cc1N |  |  | 72 h | IC50 | > 250 µM
CC(C)=CCOc1c2occc2cc2ccc(=O)oc12 | MTT |  | 72 h | IC50 | > 100 µM
CC1=CC(=O)c2c(O)cccc2C1=O | SRB |  |  | IC50 | 5.15 µM
CCOC(=O)CCn1cc(C(=O)c2ccc(F)cc2)c2cc(-c3ccc(N4CCN(C(=O)OC(C)(C)C)CC4)nc3)cnc21 | MTT | 10 µM | 48 h | viability | 92.1%
Nc1cc(Br)c(Br)cc1N |  |  | 72 h | IC50 | 200 µM
CS(=O)(=O)N1CCN(c2ccc(-c3cnc4[nH]cc(C(=O)c5ccc(F)cc5)c4c3)cn2)CC1 | MTT | 10 µM | 48 h | viability | 79.1%
C=CCc1cc(OC)c2c(c1)OCO2 | SRB |  |  | IC50 | 420 µM
N.N.[Cl][Pt][Cl] | SRB |  |  | EC50 | 5.8 µM
COc1c2c(cc3c1OCO3)[C@]13C=C[C@H](OC)C[C@@H]1[N@](C2)C[C@H]3OC(=O)c1ccc2ccccc2c1 | WST-1 |  |  | IC50 | > 10 µM
CC(C)(C)OC(=O)N1CCN(c2ccc(-c3cnc4[nH]cc(C(=O)c5ccc(F)cc5)c4c3)cc2)CC1 | MTT | 10 µM | 48 h | viability | 78.7%
